Measurements taken from ChEMBL document CHEMBL1782048, “Novel 1-(2-aminopyrazin-3-yl)methyl-2-thioureas as potent inhibitors of mitogen-activated protein kinase-activated protein kinase 2 (MK-2)” (Bioorg Med Chem Lett, 2009).

Key:
[1] = target: MAP kinase-activated protein kinase 2 (Homo sapiens, UniProt P49137); assay: Inhibition of MK2 using biotin-LCAYSRALSRQLSSGVSEIRH substrate
THP-1 = assay: Inhibition of LPS-induced TNFalpha production in human THP1 cells after 4 hrs by ELISA; settings: THP-1, 4 h
Rattus norvegicus = species on record: Rattus norvegicus; assay: Normalized AUC in rat; assay type: ADME, organism-based; settings: in vivo
[2] = Clearance in rat; assay type: ADME, organism-based; settings: in vivo
[3] = Oral bioavailability AUC in rat; assay type: ADME, organism-based; settings: in vivo
[4] = target: Ribosomal protein S6 kinase alpha-1 (Homo sapiens) (UniProt Q15418); assay: Inhibition of RPS6KA1 at 10 uM
Chain of Ribosomal protein S6 kinase alpha-1 (Homo sapiens) (Q15418 whole entry): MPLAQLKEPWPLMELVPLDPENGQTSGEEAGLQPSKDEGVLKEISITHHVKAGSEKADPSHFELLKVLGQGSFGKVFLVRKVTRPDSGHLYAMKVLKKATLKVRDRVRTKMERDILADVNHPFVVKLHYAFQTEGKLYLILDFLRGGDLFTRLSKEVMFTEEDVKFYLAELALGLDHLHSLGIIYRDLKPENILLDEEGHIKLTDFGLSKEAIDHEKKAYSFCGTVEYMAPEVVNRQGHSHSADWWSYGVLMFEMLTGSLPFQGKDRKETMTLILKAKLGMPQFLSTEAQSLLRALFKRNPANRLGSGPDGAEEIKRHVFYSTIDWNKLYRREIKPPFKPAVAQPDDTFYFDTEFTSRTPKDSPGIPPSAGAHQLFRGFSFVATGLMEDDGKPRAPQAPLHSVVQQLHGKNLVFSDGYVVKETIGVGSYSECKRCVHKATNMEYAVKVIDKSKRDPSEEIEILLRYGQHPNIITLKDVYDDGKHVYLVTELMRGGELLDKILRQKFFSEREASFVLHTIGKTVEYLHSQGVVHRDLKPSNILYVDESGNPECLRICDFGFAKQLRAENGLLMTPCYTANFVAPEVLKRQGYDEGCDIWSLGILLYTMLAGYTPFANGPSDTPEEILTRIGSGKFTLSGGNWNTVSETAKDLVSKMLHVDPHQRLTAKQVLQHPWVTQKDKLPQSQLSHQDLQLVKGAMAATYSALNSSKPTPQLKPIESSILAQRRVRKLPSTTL

[5] = Inhibition of AMPK at 10 uM
[6] = Half life in rat; assay type: ADME, organism-based; settings: in vivo
Mus musculus = assay: Antiinflammatory activity in BALB/c mouse assessed as inhibition of LPS-stimulated TNFalpha production at 10 mg/kg, iv after 1.5 hrs; assay type: functional
Procedure, shortened: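 Female Balb/c mice, 12 weeks old, dosed iv at 10 mg/kg in DMSO/Cremophor/saline (or vehicle alone) just before injection of 10 µg/mouse LPS (E. coli serotype 0111:B4) plus 800 mg/kg D-galactosamine in saline. Animals euthanized 90 min later; plasma TNF measured by ELISA.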

[7] = target: Ribosomal protein S6 kinase alpha-5 (Homo sapiens) (UniProt O75582); assay: Inhibition of RPS6KA5 at 10 uM
Chain of Ribosomal protein S6 kinase alpha-5 (Homo sapiens) (O75582 whole entry, looked up): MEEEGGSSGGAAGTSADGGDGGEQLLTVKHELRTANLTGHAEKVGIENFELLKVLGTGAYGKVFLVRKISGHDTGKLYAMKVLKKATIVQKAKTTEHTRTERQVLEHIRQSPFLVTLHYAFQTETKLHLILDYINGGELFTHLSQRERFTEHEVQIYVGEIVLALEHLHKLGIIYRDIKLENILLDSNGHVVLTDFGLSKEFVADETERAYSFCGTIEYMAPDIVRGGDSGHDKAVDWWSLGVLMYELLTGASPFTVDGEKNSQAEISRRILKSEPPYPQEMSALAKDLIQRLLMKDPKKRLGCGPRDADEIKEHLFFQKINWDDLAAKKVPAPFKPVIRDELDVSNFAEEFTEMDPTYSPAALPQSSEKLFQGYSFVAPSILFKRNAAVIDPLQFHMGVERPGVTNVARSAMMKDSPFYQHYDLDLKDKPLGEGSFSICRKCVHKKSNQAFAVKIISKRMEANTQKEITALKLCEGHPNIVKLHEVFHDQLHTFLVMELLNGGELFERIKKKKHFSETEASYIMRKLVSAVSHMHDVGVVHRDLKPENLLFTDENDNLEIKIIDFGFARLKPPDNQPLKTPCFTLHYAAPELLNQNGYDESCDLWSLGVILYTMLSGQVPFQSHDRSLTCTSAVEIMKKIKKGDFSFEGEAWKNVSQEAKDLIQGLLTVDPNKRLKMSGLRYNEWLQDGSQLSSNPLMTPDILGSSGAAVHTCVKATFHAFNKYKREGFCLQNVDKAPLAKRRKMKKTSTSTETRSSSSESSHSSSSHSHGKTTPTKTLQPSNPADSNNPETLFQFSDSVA

[8] = target: T1, MAP kinase-activated protein kinase 5 (Homo sapiens) (UniProt Q8IW41); assay: Inhibition of MK5 at 1 uM
T1 sequence (whole entry): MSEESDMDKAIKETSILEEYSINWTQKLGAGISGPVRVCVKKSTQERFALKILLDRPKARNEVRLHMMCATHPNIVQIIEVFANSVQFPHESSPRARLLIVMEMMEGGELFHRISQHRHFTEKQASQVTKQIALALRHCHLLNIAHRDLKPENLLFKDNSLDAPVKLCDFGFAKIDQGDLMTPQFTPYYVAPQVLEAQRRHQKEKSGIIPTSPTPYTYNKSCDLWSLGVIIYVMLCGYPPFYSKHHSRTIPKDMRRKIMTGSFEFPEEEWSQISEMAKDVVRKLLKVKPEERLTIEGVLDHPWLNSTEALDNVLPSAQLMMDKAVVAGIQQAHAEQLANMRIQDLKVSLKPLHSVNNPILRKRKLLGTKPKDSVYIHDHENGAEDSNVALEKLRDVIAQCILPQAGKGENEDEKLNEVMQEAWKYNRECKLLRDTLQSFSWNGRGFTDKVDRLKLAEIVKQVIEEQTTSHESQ

Chain of MAP kinase-activated protein kinase 2 (P49137 whole entry): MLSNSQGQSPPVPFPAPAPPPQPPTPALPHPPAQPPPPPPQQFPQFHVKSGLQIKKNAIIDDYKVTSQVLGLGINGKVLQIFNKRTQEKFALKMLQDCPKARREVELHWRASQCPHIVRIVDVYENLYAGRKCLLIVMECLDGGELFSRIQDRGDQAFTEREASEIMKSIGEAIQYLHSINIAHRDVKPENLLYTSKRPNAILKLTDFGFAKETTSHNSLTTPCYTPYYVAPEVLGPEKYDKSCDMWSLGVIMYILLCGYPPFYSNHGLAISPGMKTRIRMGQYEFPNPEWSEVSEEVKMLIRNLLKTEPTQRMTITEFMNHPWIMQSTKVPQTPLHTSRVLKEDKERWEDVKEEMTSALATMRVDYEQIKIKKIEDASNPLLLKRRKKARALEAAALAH

Compound	IC50 [1]	further results
Nc1ncc(Cl)nc1CNC(=S)NC1CCCCCC1	35 µM	–
CCc1cnc(N)c(CNC(=S)Nc2ccc(NC(=O)OC(C)(C)C)cc2)n1	–	IC50 (THP-1): 4 µM
Nc1ncc(Cl)nc1CNC(=S)Nc1cccc2ccccc12	3.2 µM	–
Cc1cnc(N)c(CNC(=S)Nc2ccc3[nH]c(=O)sc3c2)n1	15 µM	–
Cc1ccccc1NC(=S)NCc1nc(Cl)cnc1N	3.6 µM	–
Nc1ncc(Cl)nc1CNC(=S)Nc1ccccc1-c1ccccc1	> 20 µM	–
Cc1cnc(N)c(CNC(=S)Nc2ccc3oc(=O)[nH]c3c2)n1	14 µM	–
CCOc1nc(N)c(CNC(=S)Nc2ccccc2)nc1Cl	> 50 µM	–
CC(C)(C)NC(=S)NCc1nc(Cl)cnc1N	2.5 µM	–
Nc1ccc(NC(=S)NCc2nc(Cl)cnc2N)cc1	2 µM	–
Cc1cnc(N)c(CNC(=S)Nc2ccc3c(c2)[nH]c(=O)n3C)n1	> 20 µM	–
CN(C)c1nc(N)c(CNC(=S)Nc2ccccc2)nc1Cl	> 50 µM	–
Nc1ncc(Cl)nc1CNC(=S)Nc1ccc(Cl)c(Cl)c1	40 µM	–
CCCc1cnc(N)c(CNC(=S)Nc2ccc(NC(=O)OC(C)(C)C)cc2)n1	0.045 µM	AUC/dose (Rattus norvegicus): 3.3 µM·kg·h/mg; clearance [2]: 2.5 mL/min/kg; bioavailability [3]: 19%; inhibition [4]: > 70%; inhibition [5]: > 70%; half-life [6]: 48 min; inhibition in vivo at 10 mg/kg (Mus musculus): 62%; inhibition [7]: > 70%; IC50 (THP-1): 3 µM
Nc1ncc(Cl)nc1CNC(=S)NCc1ccccc1	36 µM	–
CSc1nc(N)c(CNC(=S)Nc2ccccc2)nc1Cl	> 50 µM	–
Cc1cnc(N)c(CNC(=S)Nc2ccc3[nH]c(=O)[nH]c3c2)n1	15 µM	–
CC(C)NC(=S)NCc1nc(Cl)cnc1N	13 µM	–
Nc1ncc(Cl)nc1CNC(=S)Nc1ccccc1Cl	1.1 µM	–
Nc1ncc(Cl)nc1CNC(=S)Nc1cc(Cl)cc(Cl)c1	27 µM	–
Nc1ncc(Cl)nc1CNC(=S)NC1CC1	12 µM	–
Cc1cnc(N)c(CNC(=S)Nc2ccc(NC(=O)Cc3ccccc3)cc2)n1	3.8 µM	–

Compound	IC50 [1]	further results
Nc1ncc(Cl)nc1CNC(=S)NC1CCCC1	53 µM	–
Nc1ncc(Cl)nc1CNC(=S)Nc1ccc(Br)cc1	3.1 µM	–
Cc1cnc(N)c(CNC(=S)Nc2ccc3c(c2)CC(=O)N3)n1	27 µM	–
Nc1ncc(C(F)(F)F)nc1CNC(=S)Nc1ccccc1	> 50 µM	–
CC(C)(C)OC(=O)Nc1ccc(NC(=S)NCc2nc(C3CC3)cnc2N)cc1	–	IC50 (THP-1): 3.2 µM
Nc1ncc(Cl)nc1CNC(=S)Nc1ccccc1F	2 µM	–
CCCCc1cnc(N)c(CNC(=S)Nc2ccc3[nH]c(=O)oc3c2)n1	–	IC50 (THP-1): 3.8 µM
CCN(CC)CCCNC(=S)NCc1nc(Cl)cnc1N	> 50 µM	–
Cc1cnc(N)c(CNC(=S)Nc2ccc(NC(=O)Oc3ccccc3)cc2)n1	0.73 µM	–
Nc1ncc(Cl)nc1CNC(=S)NCCc1ccccc1	> 50 µM	–
Nc1ncc(Cl)nc1CNC(=S)NC(=O)c1ccccc1	91 µM	–
Nc1ncc(C2CC2)nc1CNC(=S)Nc1ccc2[nH]c(=O)oc2c1	0.015 µM	inhibition in vivo at 10 mg/kg (Mus musculus): 75%; IC50 (THP-1): 1.7 µM
Nc1ncc(Cl)nc1CNC(=S)Nc1ccc(-n2cnnn2)cc1	> 40 µM	–
CC(C)(C)NC(=O)Nc1ccc(NC(=S)NCc2nc(C3CC3)cnc2N)cc1	–	IC50 (THP-1): 1.4 µM
Nc1ncc(Cl)nc1CNC(=S)Nc1ccc(Cl)cc1	3.7 µM	–
CCCc1cnc(N)c(CNC(=S)Nc2ccc3[nH]c(=O)oc3c2)n1	–	AUC/dose (Rattus norvegicus): 0.3 µM·kg·h/mg; clearance [2]: 12.9 mL/min/kg; bioavailability [3]: 8%; half-life [6]: 18 min; inhibition in vivo at 10 mg/kg (Mus musculus): 70%; IC50 (THP-1): 0.75 µM; inhibition [8]: > 70%
Nc1ncc(Cl)nc1CNC(=S)Nc1ccc(Cl)cc1Cl	4.3 µM	–
Cc1cccc(NC(=S)NCc2nc(Cl)cnc2N)c1	9.3 µM	–
Cc1ccc(NC(=S)NCc2nc(Cl)cnc2N)cc1	2.7 µM	–
Nc1ncc(Cl)nc1CNC(=S)Nc1cccc(Cl)c1	11.3 µM	–
Cc1cnc(N)c(CNC(=S)Nc2ccc(NC(=O)c3ccccc3)cc2)n1	0.58 µM	–
